{"source": "ChEMBL document CHEMBL4311956", "about": "“A Qualified Success: Discovery of a New Series of ATAD2 Bromodomain Inhibitors with a Novel Binding Mode Using High-Throughput Screening and Hit Qualification” (J Med Chem, 2019)", "key": {"[1]": {"molecular_target": "Nucleosome-remodeling factor subunit BPTF (Homo sapiens, UniProt Q12830)", "test": "Inhibition of BPTF (unknown origin) by TR-FRET assay"}, "[2]": {"organism": "Homo sapiens", "test": "(§1) Selectivity ratio, ratio of displacement of Alexa Fluor 647 labelled ligand from His6-tagged BRD4 BD1 (1 to 477 residues)/BD2 Y390A mutant (unknown origin) to displacement of SGRG-K(Ac)-GG-K(Ac)-GLG-K(Ac)-GGAKRHRKV-biotin) from His6/FLAG-tagged TEV fused ATAD2 bromodomain (981 to 1121 residues) expressed in Escherichia coli BL21(DE3) cells"}, "[3]": {"organism": "Homo sapiens", "test": "as §1, with “BD2” for “BD1”, “residues)/BD1 Y97A” for “residues)/BD2 Y390A”"}, "[4]": {"molecular_target": "T1, ATPase family AAA domain-containing protein 2 (Homo sapiens, UniProt Q6PL18)", "T1 sequence (Q6PL18 whole entry)": "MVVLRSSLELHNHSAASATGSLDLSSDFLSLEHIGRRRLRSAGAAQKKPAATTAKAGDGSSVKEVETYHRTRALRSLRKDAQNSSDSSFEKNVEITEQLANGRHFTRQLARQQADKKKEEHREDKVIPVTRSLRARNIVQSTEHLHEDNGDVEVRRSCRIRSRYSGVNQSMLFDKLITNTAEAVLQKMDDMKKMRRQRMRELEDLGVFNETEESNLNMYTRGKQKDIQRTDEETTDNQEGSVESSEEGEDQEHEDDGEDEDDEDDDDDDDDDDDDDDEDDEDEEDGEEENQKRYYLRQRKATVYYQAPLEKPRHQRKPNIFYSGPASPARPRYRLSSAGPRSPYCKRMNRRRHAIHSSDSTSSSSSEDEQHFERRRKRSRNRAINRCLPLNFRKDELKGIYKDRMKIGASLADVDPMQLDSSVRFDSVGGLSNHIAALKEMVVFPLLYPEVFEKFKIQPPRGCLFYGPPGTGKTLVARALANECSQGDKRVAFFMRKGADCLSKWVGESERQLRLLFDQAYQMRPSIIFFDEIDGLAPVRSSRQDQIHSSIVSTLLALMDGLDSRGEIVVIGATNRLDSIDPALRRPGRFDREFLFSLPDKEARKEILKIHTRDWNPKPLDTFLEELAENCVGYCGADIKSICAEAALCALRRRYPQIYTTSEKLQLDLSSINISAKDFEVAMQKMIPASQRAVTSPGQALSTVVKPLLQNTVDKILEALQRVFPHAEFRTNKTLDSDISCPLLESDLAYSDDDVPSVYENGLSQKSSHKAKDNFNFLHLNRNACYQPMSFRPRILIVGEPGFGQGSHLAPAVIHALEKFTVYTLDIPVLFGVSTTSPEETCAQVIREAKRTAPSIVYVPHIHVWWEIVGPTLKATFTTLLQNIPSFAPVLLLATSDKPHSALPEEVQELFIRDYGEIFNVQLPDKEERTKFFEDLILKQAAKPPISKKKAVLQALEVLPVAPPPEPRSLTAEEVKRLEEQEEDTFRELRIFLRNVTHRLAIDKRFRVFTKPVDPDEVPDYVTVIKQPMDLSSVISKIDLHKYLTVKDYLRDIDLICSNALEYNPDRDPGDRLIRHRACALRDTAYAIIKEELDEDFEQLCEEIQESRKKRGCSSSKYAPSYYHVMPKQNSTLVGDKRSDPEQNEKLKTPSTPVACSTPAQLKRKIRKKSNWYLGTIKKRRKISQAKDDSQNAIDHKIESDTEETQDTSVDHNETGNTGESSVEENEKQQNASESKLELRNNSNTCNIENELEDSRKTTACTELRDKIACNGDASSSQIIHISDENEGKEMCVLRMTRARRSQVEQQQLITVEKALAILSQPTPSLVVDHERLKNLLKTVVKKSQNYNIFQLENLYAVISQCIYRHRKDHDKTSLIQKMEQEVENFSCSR", "test": "Inhibition of ATAD2 bromodomain in human HUT78 chromatin lysate after 2 hrs by bromosphere competition binding assay", "how_it_was_run": "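Bromosphere chemoproteomic assay. Measures competitive inhibition of binding of endogenous full-length ATAD2 from Hut-78 cells.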"}, "[5]": {"molecular_target": "Bromodomain-containing protein 2 (Homo sapiens, UniProt P25440, Y386A)", "sequence (P25440 whole entry Y386A, the tested form may be a part)": "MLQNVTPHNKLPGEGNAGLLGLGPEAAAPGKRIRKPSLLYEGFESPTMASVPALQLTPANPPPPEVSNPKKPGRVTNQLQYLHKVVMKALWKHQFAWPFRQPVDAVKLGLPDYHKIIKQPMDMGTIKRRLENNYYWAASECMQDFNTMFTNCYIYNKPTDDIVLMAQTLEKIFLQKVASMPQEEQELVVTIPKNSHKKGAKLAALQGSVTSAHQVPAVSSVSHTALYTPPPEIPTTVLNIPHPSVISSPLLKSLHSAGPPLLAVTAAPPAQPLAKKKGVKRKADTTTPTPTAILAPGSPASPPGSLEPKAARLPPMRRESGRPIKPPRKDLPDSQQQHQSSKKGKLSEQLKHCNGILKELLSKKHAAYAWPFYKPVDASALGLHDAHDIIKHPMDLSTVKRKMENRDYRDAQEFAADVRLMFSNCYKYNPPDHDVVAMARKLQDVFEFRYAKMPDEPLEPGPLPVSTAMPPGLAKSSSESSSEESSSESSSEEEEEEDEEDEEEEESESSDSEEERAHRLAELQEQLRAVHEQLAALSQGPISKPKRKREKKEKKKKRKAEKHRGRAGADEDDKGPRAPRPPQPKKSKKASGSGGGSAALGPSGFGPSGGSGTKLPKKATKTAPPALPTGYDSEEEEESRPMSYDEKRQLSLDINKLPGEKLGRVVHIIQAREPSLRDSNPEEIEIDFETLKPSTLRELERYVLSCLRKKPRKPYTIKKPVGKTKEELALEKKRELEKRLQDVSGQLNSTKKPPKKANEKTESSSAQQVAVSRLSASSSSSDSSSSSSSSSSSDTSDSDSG", "test": "Displacement of Alexa Fluor 647 labelled ligand from His6-tagged BRD2 BD1 (1 to 473 residues)/BD2 Y386A mutant (unknown origin) after 30 mins by TR-FRET assay", "how_it_was_run": "(§2)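 BET selectivity by TR-FRET fluoroligand displacement. Uses tandem BET bromodomain constructs carrying a mutation in the non-assayed bromodomain.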"}, "[6]": {"molecular_target": "Bromodomain testis-specific protein (Homo sapiens, UniProt Q58F21, Y309A)", "test": "Displacement of Alexa Fluor 647 labelled ligand from His6/FLAG-tagged TEV fused BRDT BD1(1 to 397 residues)/BD2 Y309A mutant (unknown origin) after 30 mins by TR-FRET assay", "how_it_was_run": "as §2"}, "[7]": {"molecular_target": "Bromodomain-containing protein 9 (Homo sapiens, UniProt Q9H8M2)", "sequence (Q9H8M2 whole entry)": "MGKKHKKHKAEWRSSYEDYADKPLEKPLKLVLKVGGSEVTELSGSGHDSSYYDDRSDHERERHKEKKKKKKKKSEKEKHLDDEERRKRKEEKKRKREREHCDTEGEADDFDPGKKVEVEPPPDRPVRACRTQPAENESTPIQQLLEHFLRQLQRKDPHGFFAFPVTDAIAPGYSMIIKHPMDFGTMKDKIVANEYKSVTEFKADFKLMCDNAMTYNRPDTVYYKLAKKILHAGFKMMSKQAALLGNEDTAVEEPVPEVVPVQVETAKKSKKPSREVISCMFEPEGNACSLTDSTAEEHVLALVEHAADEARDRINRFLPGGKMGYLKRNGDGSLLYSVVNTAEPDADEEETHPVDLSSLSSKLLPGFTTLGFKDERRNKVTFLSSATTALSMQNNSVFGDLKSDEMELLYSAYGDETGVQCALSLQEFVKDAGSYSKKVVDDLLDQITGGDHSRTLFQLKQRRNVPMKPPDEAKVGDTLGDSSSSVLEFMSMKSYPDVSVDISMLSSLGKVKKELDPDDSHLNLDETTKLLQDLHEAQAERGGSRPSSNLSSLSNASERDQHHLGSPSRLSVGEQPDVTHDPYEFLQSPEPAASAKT", "test": "Inhibition of BRD9 (unknown origin) by TR-FRET assay"}, "[8]": {"molecular_target": "Peregrin (Homo sapiens, UniProt P55201)", "sequence (P55201 whole entry)": "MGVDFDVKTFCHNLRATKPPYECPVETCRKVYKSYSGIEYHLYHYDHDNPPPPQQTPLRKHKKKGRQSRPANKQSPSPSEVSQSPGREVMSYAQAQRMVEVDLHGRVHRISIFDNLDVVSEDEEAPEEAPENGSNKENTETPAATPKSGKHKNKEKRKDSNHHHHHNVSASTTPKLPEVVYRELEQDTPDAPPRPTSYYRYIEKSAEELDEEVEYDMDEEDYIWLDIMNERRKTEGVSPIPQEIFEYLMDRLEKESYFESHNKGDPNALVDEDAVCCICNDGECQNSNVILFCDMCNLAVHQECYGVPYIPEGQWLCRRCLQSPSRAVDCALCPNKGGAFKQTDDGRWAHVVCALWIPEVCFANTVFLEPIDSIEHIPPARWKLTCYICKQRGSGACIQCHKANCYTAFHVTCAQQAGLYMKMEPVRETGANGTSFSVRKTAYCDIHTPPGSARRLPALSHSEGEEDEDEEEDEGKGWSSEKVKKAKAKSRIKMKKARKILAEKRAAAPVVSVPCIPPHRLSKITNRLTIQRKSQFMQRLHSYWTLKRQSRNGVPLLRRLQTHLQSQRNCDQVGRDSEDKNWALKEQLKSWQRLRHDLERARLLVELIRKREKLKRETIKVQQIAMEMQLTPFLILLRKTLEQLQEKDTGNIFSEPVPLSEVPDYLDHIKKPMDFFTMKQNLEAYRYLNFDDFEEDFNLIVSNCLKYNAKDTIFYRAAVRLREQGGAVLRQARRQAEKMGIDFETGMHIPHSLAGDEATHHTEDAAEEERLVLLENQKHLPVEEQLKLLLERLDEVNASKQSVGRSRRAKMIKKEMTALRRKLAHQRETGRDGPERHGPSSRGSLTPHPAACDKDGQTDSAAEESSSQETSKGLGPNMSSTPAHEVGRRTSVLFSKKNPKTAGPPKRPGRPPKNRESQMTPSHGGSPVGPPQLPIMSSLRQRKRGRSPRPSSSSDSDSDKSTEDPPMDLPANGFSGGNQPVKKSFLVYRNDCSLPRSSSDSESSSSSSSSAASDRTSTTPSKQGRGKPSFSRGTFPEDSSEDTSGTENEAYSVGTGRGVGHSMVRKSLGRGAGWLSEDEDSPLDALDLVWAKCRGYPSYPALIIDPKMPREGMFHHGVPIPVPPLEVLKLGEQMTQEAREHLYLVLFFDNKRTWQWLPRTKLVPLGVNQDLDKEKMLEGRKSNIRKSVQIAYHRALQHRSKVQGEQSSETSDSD", "test": "Inhibition of BRPF1 (unknown origin) by TR-FRET assay"}, "[9]": {"molecular_target": "Chromatin remodeling regulator CECR2 (Homo sapiens, UniProt Q9BXF3)", "test": "Inhibition of CECR2 (unknown origin) by TR-FRET assay"}, "[10]": {"molecular_target": "CREB-binding protein (Homo sapiens, UniProt Q92793)", "sequence (Q92793 whole entry)": "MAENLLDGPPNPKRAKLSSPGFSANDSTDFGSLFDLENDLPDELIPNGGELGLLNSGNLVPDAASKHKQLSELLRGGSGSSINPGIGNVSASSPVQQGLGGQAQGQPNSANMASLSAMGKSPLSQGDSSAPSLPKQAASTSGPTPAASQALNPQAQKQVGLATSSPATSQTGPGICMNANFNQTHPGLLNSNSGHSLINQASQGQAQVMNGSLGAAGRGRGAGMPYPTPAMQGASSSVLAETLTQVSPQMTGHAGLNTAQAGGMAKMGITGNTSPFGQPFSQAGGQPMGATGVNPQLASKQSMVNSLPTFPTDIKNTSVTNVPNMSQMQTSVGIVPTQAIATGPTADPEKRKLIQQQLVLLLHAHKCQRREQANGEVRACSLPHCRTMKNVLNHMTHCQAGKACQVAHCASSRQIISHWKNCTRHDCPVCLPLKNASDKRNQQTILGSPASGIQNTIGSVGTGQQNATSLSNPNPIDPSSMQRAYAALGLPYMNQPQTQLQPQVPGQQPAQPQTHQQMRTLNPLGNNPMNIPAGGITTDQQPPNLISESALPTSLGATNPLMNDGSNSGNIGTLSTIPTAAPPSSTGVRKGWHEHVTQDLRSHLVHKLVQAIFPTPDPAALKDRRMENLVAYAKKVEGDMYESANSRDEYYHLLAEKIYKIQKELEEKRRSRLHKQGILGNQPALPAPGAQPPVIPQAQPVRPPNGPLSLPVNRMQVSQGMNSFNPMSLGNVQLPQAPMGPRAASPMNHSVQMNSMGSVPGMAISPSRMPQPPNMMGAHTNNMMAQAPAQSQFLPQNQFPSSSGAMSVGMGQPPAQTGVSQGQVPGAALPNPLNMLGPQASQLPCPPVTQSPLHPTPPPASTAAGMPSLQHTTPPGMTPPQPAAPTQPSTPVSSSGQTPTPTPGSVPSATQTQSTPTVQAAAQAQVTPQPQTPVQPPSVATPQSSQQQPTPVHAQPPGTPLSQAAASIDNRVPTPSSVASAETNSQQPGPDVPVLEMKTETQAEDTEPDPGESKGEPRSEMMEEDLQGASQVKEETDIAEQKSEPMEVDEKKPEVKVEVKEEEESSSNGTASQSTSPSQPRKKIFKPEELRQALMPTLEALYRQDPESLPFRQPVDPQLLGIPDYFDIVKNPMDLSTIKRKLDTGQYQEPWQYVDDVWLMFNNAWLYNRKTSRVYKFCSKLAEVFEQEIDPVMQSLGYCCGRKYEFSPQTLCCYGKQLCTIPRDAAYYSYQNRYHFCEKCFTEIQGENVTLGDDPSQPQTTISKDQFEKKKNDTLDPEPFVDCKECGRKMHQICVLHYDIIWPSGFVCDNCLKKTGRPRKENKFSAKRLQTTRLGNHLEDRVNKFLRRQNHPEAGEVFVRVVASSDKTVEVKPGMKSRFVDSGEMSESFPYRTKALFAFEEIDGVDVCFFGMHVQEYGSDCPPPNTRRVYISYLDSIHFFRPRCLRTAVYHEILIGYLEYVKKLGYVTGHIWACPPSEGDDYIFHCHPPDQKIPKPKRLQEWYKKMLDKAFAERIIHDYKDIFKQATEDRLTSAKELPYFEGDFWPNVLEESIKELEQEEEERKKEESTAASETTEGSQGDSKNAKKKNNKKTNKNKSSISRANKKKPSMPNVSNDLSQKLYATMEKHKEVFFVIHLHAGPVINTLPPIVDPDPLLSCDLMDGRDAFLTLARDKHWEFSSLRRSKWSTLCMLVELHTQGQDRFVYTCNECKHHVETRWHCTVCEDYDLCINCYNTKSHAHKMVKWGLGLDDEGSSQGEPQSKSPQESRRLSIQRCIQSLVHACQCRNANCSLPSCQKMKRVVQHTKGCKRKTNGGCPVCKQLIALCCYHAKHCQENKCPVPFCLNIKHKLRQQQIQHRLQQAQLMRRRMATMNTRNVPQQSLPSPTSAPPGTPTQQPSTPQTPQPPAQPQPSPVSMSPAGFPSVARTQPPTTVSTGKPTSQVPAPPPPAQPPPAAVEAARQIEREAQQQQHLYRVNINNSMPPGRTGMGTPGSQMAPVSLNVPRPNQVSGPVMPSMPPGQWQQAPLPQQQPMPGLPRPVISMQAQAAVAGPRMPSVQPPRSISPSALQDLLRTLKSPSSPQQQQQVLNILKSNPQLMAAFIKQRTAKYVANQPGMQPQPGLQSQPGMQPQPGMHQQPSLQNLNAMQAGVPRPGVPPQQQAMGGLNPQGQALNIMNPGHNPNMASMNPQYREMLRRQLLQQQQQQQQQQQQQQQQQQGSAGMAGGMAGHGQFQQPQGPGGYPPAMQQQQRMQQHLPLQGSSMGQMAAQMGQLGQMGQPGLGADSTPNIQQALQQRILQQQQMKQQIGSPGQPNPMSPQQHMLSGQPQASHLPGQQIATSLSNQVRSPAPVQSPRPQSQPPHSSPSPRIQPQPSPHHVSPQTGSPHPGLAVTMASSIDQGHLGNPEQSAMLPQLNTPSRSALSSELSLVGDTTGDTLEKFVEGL", "test": "Inhibition of CREBBP (unknown origin) by TR-FRET assay"}, "[11]": {"organism": "Homo sapiens", "test": "Selectivity ratio, ratio of inhibition of TAF1 BD2 (unknown origin) to displacement of SGRG-K(Ac)-GG-K(Ac)-GLG-K(Ac)-GGAKRHRKV-biotin) from His6/FLAG-tagged TEV fused ATAD2 bromodomain (981 to 1121 residues) expressed in Escherichia coli BL21(DE3) cells"}, "[12]": {"organism": "Homo sapiens", "test": "Selectivity ratio, ratio of inhibition of CECR2 (unknown origin) to Displacement of biotinylated H4 peptide from ATAD2B bromodomain (unknown origin) by TR-FRET assay"}, "[13]": {"organism": "Homo sapiens", "test": "Selectivity ratio, ratio of inhibition of BRPF3 (unknown origin) to Displacement of biotinylated H4 peptide from ATAD2B bromodomain (unknown origin) by TR-FRET assay"}}}
{"smiles": "CC1(C2CC2)NC(=O)N(CC(=O)Nc2ccc(Br)c(S(=O)(=O)N3CCCCC3)c2)C1=O", "note": "(racemic)", "values": [{"measurement": "IC50", "setting": "[1]", "result": 63.1, "unit": "µM"}, {"measurement": "Selectivity ratio", "setting": "[2]", "result": "> 100"}, {"measurement": "Selectivity ratio", "setting": "[3]", "result": 60}, {"measurement": "IC50", "setting": "[4]", "result": 3.98, "unit": "µM"}, {"measurement": "IC50", "setting": "[5]", "result": "> 50.1", "unit": "µM"}, {"measurement": "IC50", "setting": "[6]", "result": 25.1, "unit": "µM"}, {"measurement": "IC50", "setting": "[7]", "result": "> 50.1", "unit": "µM"}, {"measurement": "IC50", "setting": "[8]", "result": "> 100", "unit": "µM"}, {"measurement": "IC50", "setting": "[9]", "result": 2.51, "unit": "µM"}, {"measurement": "IC50", "setting": "[10]", "result": "> 100", "unit": "µM"}, {"measurement": "Selectivity ratio", "setting": "[11]", "result": "> 10"}, {"measurement": "Selectivity ratio", "setting": "[12]", "result": "> 10"}, {"measurement": "Selectivity ratio", "setting": "[13]", "result": "> 10"}]}
